Experimental data as given in ChEMBL document CHEMBL5608261, “Pharmacophore Establishment and Optimization of Saturated 1,6-Naphthyridine-Fused Quinazolinones that Inhibit Meningoencephalitis-Causing Naegleria fowleri” (J Med Chem, 2024).

Test system: SH-SY5Y
Assay: Cytotoxicity against human SH-SY5Y cells assessed as reduction in cell viability incubated for 72 hrs by CellTiter-Glo assay
Format: toxicity, cell-based
Settings: sh-sy5y, 72 h
Summary of the method: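 SH-SY5Y cells at 2000 per well attached overnight at 37 °C. Compound from 20 mM DMSO stocks was added in triplicate as a dose series starting at 20 μM, with doxorubicin as positive control.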
For `CN1CCC[C@@H]2c3nc4ccc(F)cc4c(=O)n3CC[C@H]21` (racemic), the CC50 was over 20 µM.
Work on `CN(C)CCN1CCC[C@@H]2c3nc4cc(Cl)c(Cl)cc4c(=O)n3CC[C@H]21` (racemic) yielded a CC50 of 8 µM.
With `CN1CCC[C@@H]2c3nc4ccccc4c(=O)n3CC[C@H]21` (racemic) the CC50 was over 20 µM.
With `CN1CCC[C@H]2c3nc4cc(-c5ccccc5)c(Cl)cc4c(=O)n3CC[C@H]21` (racemic) the CC50 was over 20 µM.
In the case of `CC(C)(C)C(=O)N1CCC[C@@H]2c3nc4cc(Cl)c(Cl)cc4c(=O)n3CC[C@H]21` (racemic), the CC50 is reported as over 20 µM.
In the case of `O=c1c2cc(Cl)c(Cl)cc2nc2n1CC[C@@H]1[C@@H]2CCCN1Cc1cccnc1` (racemic), the CC50 is reported as over 20 µM.
With `COCCN1CCC[C@@H]2c3nc4cc(Cl)c(Cl)cc4c(=O)n3CC[C@H]21` (racemic) the CC50 was 10 µM.
`COc1ccc2c(=O)n3c(nc2c1)[C@H]1CCCN(C)[C@@H]1CC3` (racemic) showed a CC50 of over 20 µM.
In the case of `CC(C)NCCN1CCC[C@@H]2c3nc4cc(Cl)c(Cl)cc4c(=O)n3CC[C@H]21` (racemic), the CC50 is reported as 6.4 µM.

Test system: Naegleria fowleri
Assay: Anti-ameobic activity against Naegleria fowleri Nf69 (ATCC 30215) trophozoites assessed as inhibition of amoeba growth incubated for 48 hrs by CellTiter-Glo assay
Format: functional, organism-based
Settings: Naegleria fowleri, Nf69 (ATCC 30215), 48 h
Summary of the method: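 Axenic Nf69 trophozoites were seeded at 1 × 10^4 cells/mL in Nelson's complete medium with 10% heat-inactivated FBS. Compound was added at 20 to 0.375 μM (lower ranges for very potent compounds), with vehicle controls, for 48 h at 37 °C and 5% CO2. CellTiter-Glo luminescence gave % growth inhibition versus controls, and triplicate means were fitted to dose–response curves for EC50.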
`CN1CCC[C@H]2c3nc4ccc(C(F)(F)F)cc4c(=O)n3CC[C@@H]21` gave an EC50 of 4.3 µM.
In the case of `CN1CCC[C@H]2c3nc4ccc(Cl)cc4c(=O)n3CC[C@@H]21`, the EC50 is reported as 4 µM.
With `CN1CCC[C@H]2c3nc4cc(Cl)c(Cl)cc4c(=O)n3CC[C@@H]21` the EC50 was 2.6 µM.
With `Cc1ccc2nc3n(c(=O)c2c1)CC[C@@H]1[C@@H]3CCCN1C` (racemic) the EC50 was 3.1 µM.
With `CN1CCC[C@H]2c3nc4cccc(Cl)c4c(=O)n3CC[C@H]21` (racemic) the EC50 was over 10 µM.
In the case of `COc1ccc2c(=O)n3c(nc2c1)[C@@H]1CCCN(C)[C@@H]1CC3` (racemic), the EC50 is reported as 1.8 µM.
Work on `CN1CCC[C@H]2c3nc4cc(Cl)c(Cl)cc4c(=O)n3CC[C@H]21` (racemic) yielded an EC50 of 0.26 µM.
In the case of `CN1CCC[C@@H]2c3nc4cnccc4c(=O)n3CC[C@H]21` (racemic), the EC50 is reported as over 10 µM.
With `Cc1cccc2nc3n(c(=O)c12)CC[C@@H]1[C@H]3CCCN1C` (racemic) the EC50 was over 10 µM.
Compound `COc1ccc2nc3n(c(=O)c2c1)CC[C@@H]1[C@@H]3CCCN1C` (racemic) has an EC50 of 7.3 µM.
Compound `COc1cc(Cl)cc2c(=O)n3c(nc12)[C@@H]1CCCN(C)[C@@H]1CC3` (racemic) has an EC50 of over 10 µM.
For `COc1cc2nc3n(c(=O)c2cc1Cl)CC[C@@H]1[C@H]3CCCN1C` (racemic), the EC50 was 0.38 µM.
Work on `CN1CCC[C@@H]2c3nc4cc(C(F)(F)F)ccc4c(=O)n3CC[C@H]21` (racemic) yielded an EC50 of 0.99 µM.
`CN1CCC[C@H]2c3nc4cnccc4c(=O)n3CC[C@H]21` (racemic) gave an EC50 of over 10 µM.
For `CN1CCC[C@H]2c3nc4cc(F)ccc4c(=O)n3CC[C@H]21` (racemic), the EC50 was over 10 µM.
For `CN1CCC[C@@H]2c3nc4cc(Cl)c(C(F)(F)F)cc4c(=O)n3CC[C@H]21` (racemic), the EC50 was 0.34 µM.
In the case of `CN1CCC[C@H]2c3nc4ccc(Cl)cc4c(=O)n3CC[C@H]21` (racemic), the EC50 is reported as 2.2 µM.
Compound `CN1CCC[C@@H]2c3nc4ccc(C#N)cc4c(=O)n3CC[C@H]21` (racemic) has an EC50 of 0.67 µM.
`CN1CCC[C@H]2c3nc4ccc(C(F)(F)F)cc4c(=O)n3CC[C@H]21` (racemic) showed an EC50 of 0.95 µM.
Compound `CN1CCC[C@@H]2c3nc4ccc(F)cc4c(=O)n3CC[C@H]21` (racemic) has an EC50 of over 10 µM.
For `CN(C)CCN1CCC[C@@H]2c3nc4cc(Cl)c(Cl)cc4c(=O)n3CC[C@H]21` (racemic), the EC50 was 0.18 µM.
Work on `CN1CCC[C@@H]2c3nc4ccccc4c(=O)n3CC[C@H]21` (racemic) yielded an EC50 of over 10 µM.
Compound `CN1CCC[C@H]2c3nc4cc(-c5ccccc5)c(Cl)cc4c(=O)n3CC[C@H]21` (racemic) has an EC50 of 3.4 µM.
Compound `CN1CCC[C@H]2c3nc4ccccc4c(=O)n3CC[C@H]21` (racemic) has an EC50 of over 10 µM.
In the case of `CC(C)(C)C(=O)N1CCC[C@@H]2c3nc4cc(Cl)c(Cl)cc4c(=O)n3CC[C@H]21` (racemic), the EC50 is reported as over 10 µM.
In the case of `CN1CCC[C@H]2c3nc4cc(Cl)ccc4c(=O)n3CC[C@H]21` (racemic), the EC50 is reported as over 10 µM.
With `O=c1c2cc(Cl)c(Cl)cc2nc2n1CC[C@@H]1[C@@H]2CCCN1Cc1cccnc1` (racemic) the EC50 was 0.0002 µM.
With `COCCN1CCC[C@@H]2c3nc4cc(Cl)c(Cl)cc4c(=O)n3CC[C@H]21` (racemic) the EC50 was 0.023 µM.
`COc1ccc2c(=O)n3c(nc2c1)[C@H]1CCCN(C)[C@@H]1CC3` (racemic) gave an EC50 of 1.5 µM.
Work on `CC(C)NCCN1CCC[C@@H]2c3nc4cc(Cl)c(Cl)cc4c(=O)n3CC[C@H]21` (racemic) yielded an EC50 of 0.13 µM.
Compound `CN1CCC[C@H]2c3nc4ccc(F)cc4c(=O)n3CC[C@H]21` (racemic) has an EC50 of over 10 µM.

Test system: not listed separately
Assay: Metabolic stability in CD-1 mouse liver microsomes assessed as half-life incubated for 60 mins by LC-MS/MS analysis
Format: ADME, Microsome
Settings: 1 h
Summary of the method: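 Half-life measured in CD-1 mouse liver microsomes with NADPH over a 60 min exposure.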
With `O=c1c2cc(Cl)c(Cl)cc2nc2n1CC[C@@H]1[C@@H]2CCCN1Cc1cccnc1` (racemic) the t1/2 was 21.9 min.
`COCCN1CCC[C@@H]2c3nc4cc(Cl)c(Cl)cc4c(=O)n3CC[C@H]21` (racemic) gave a t1/2 of 17 min.

Test system: not listed separately
Assay: Selectivity index, ratio of CC50 for cytotoxicity against human SH-SY5Y cells to EC50 for anti-amoebic activity against Naegleria fowleri Nf69 (ATCC 30215) assessed as inhibition of amoeba growth
Format: toxicity, cell-based
Settings: SH-SY5Y cells, read-out: Ratio CC50/EC50
For `CN1CCC[C@H]2c3nc4ccc(C(F)(F)F)cc4c(=O)n3CC[C@@H]21`, the selectivity ratio was over 4.7.
With `CN1CCC[C@H]2c3nc4ccc(Cl)cc4c(=O)n3CC[C@@H]21` the selectivity ratio was over 5.
In the case of `CN1CCC[C@H]2c3nc4cc(Cl)c(Cl)cc4c(=O)n3CC[C@@H]21`, the selectivity ratio is reported as over 7.7.
`CN(C)CCN1CCC[C@@H]2c3nc4cc(Cl)c(Cl)cc4c(=O)n3CC[C@H]21` (racemic) gave a selectivity ratio of 44.
`COCCN1CCC[C@@H]2c3nc4cc(Cl)c(Cl)cc4c(=O)n3CC[C@H]21` (racemic) showed a selectivity ratio of 435.
`CC(C)NCCN1CCC[C@@H]2c3nc4cc(Cl)c(Cl)cc4c(=O)n3CC[C@H]21` (racemic) showed a selectivity ratio of 49.
